High-throughput results as filed in PubChem.
ADAM17 inh: ADAM17 inhibitors, primary screen, biochemical, QFRET; recombinant ADAM17, EDANS/DABCYL FRET peptide cleavage; inhibition, % at 6.95 µM; actives 0.83% (n = 370,000); AID 720648, 2013;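 active = inhibition above the mean of compounds lying between control limits plus 3 SD, set per campaign, cut at about 8.5% in these data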;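 note: 0% = DMSO-only wells as the low control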
ADAM10 inh: human ADAM10 inhibitors, primary screen, biochemical, QFRET, HTS; recombinant ADAM10, EDANS/DABCYL FRET peptide cleavage, 3 h; inhibition, % at 7 µM; actives 0.62% (n = 370,000); AID 720582, 2013;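 active = inhibition above a per-campaign cutoff equal to the mean of compounds falling between control-based bounds plus 3 SD, cut at about 20% in these data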;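 note: 0% = DMSO wells while the 100% control is not disclosed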
FAS-TE inh: FAS thioesterase domain inhibitors, primary screen, biochemical, fluorescence intensity, uHTS; Fatty acid synthase (Homo sapiens), P49327; recombinant FAS-TE, OMFH fluorogenic substrate, fluorescence endpoint; inhibition, % at 15 µM; actives 0.67% (n = 360,000); AID 602261, 2012;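 active = compounds whose normalised, plate-corrected inhibition of enzyme fluorescence in the single-dose primary screen is 50% or more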;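 note: 0% = DMSO with enzyme and 100% = substrate without enzyme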
SENP1 inh: human SENP1 catalytic domain inhibitors, primary screen, biochemical, FRET, uHTS; Sentrin-specific protease 1 (Homo sapiens), Q9P0U3; recombinant SENP1 catalytic domain, CyPet-SUMO1-YPet FRET cleavage; inhibition, % at 10 µM; actives 0.21% (n = 360,000); AID 624204, 2012;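 active = inhibition at least 30% at 10 µM, raw YFP signal under a set limit, fluorescence ratio 0.5 to 1.5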;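 note: 0% = enzyme with DMSO and 100% = no enzyme wells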
Target sequence (Q9P0U3 419-644 limits assumed): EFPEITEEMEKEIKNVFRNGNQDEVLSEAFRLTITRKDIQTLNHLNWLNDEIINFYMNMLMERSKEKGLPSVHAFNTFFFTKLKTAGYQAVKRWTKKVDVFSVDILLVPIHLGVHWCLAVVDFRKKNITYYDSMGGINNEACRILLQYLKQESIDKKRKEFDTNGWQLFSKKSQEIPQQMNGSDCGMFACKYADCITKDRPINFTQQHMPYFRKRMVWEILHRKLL
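Controls: no-enzyme wells low, DMSO-plus-enzyme wells high control. Test system: human recombinant His6-tagged SENP1 catalytic domain enzyme. Reagent: SFCypet-SUMO1-SFYpet FRET protein substrate, 25 nM final. Doses: one dose per compound, 10 µM, 0.5% DMSO. Detection: FRET, CFP and YFP emission. Timing: 50 min reaction at room temperature.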
FAS-TE inh conf: FAS thioesterase domain inhibitors, confirmation, biochemical, fluorescence intensity, single concentration; shares compounds with FAS-TE inh; recombinant FAS-TE, OMFH fluorogenic substrate; inhibition, % at 15 µM; actives 45% (n = 2,300); AID 624325, 2012;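 active = compounds inhibiting the enzyme by at least 50% at 15 µM in any one of the replicates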;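 note: 0% = enzyme with DMSO only and 100% = wells lacking enzyme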
* marks the source's active call; other numbers are inactive results; i = inactive; . = no result shown. In the library only some 1.9% were active in any assay of this set; here they are far more common.

SMILES	ADAM17 inh	ADAM10 inh	FAS-TE inh	SENP1 inh	FAS-TE inh conf
COc1ccc(/C=C(/NC(=O)c2ccc([N+](=O)[O-])cc2)C(=O)NCCCN(C)C)cc1	-4.8	-4.7	71.2*	3.6	77.2*
CCc1ccc(C(=O)NNc2cc(Cl)ccc2Cl)cc1	3.3	8.1	50.5*	0.7	13.6
COc1ccc(C(=O)N/C(=C\c2ccc([N+](=O)[O-])cc2)C(=O)NC(CCSC)C(=O)O)cc1 (configuration not stated)	2.6	7.6	57.1*	9.5	52.8*
O=[N+]([O-])c1ccc(Nc2nc(N/N=C\c3ccc4c(c3)OCO4)nc(N3CCCCC3)n2)cc1	0.5	-1.5	56.3*	1.0	17.6
CC(C)[C@@H]1OC(=O)[C@@H]2CCCN2C(=O)[C@H](C)OC(=O)[C@H](C)[C@@H](C(C)C)NC(=O)[C@@H]2CCCN2C(=O)[C@H]([C@H](C)Cc2ccccc2)NC(=O)[C@@H]2CCCN2C(=O)[C@@H](C(C)C)N(C)C1=O	-2.4	-3.8	.	.	.
Cc1cc([N+](=O)[O-])ccc1NC(=O)CN1C2CCC1CC(NC(=O)NC13CC4CC(CC(C4)C1)C3)C2 (configuration not stated)	1.5	-6.5	50.8*	1.0	10.7
CCCCCCCCN1CN2Cc3ccccc3C2CS1(=O)=O (configuration not stated)	0.0	5.6	.	.	.
C[C@@H](c1ccccc1)N1C[C@@H](COCc2ccccc2)Oc2cc(N3CC[C@@H](O)C3)ccc2S1(=O)=O	7.1	10.1	18.1	1.5	.
O=S1(=O)c2ccc(N3CCN(Cc4ccccc4F)CC3)cc2Oc2ccccc2CN1Cc1cn(Cc2ccc(C(F)(F)F)cc2)nn1	-4.3	-15.2	.	.	.
CN1CCCN(C(=O)C2CCCN(C(=O)c3ccc4c(c3)NC(=O)CS4)C2)CC1 (configuration not stated)	-1.2	3.3	.	.	.
Cc1cc(C)c(C(=O)COC(=O)c2cc([N+](=O)[O-])ccc2NCCO)cc1C	2.7	4.3	52.4*	1.9	36.6*
COc1cc(C(=O)NNC(=O)c2ccc3c(c2)OCCO3)cc(OC)c1OC	-8.0	-30.3	-3.0	-1.5	.
C[C@H](CO)N1C[C@H](C)[C@@H](CN(C)C(=O)NC2CCCCC2)Oc2ccc(NC(=O)Nc3ccc(C(F)(F)F)cc3)cc2C1=O	8.2	19.2	12.2	-1.3	.
CCOC(=O)[C@@H]1CSCCS(=O)(=O)N1C(=O)[C@H](CC(C)C)NC(=O)OC(C)(C)C	-5.0	-10.4	.	.	.
COc1ccc(S(=O)(=O)N2CCCCC2)cc1NC(=O)c1cccc(S(=O)(=O)N2CC(C)OC(C)C2)c1 (configuration not stated)	2.1	-17.3	65.3*	0.6	36.1
O=[N+]([O-])c1ccc(/C=N/Nc2nc(N3CCCCC3)nc(N3CCCCC3)n2)cc1	-1.4	-3.0	53.9*	-10.7	5.9
CC[C@H](C)[C@H]1O[C@]2(CC[C@@H]1C)C[C@@H]1C[C@@H](CC=C(C)[C@@H](O[C@H]3C[C@H](OC)[C@@H](O[C@H]4C[C@H](OC)[C@@H](O)[C@H](C)O4)[C@H](C)O3)[C@@H](C)C=CC=C3CO[C@@H]4[C@H](O)C(C)=C[C@@H](C(=O)O1)[C@]34O)O2	.	.	53.7*	-28.5	14.7
Cc1cc(C)n(CCc2nc(-c3ccc(F)cc3)cs2)n1	-2.9	-2.8	-4.9	0.4	.
O=C(NCc1ccc(C(=O)N2CCCC2)cc1)c1cccc(Br)c1	-0.5	1.4	.	.	.
COc1ccccc1N1CCN(C(=O)c2ccc(Cn3c(=S)[nH]c4cc5c(cc4c3=O)OCO5)cc2)CC1	-4.9	-1.0	52.7*	0.5	2.1
O=C(CSc1ccc([N+](=O)[O-])cn1)Nc1nccs1	-2.5	3.7	12.7	3.3	.
Cc1ccc(C(=O)O/N=C(\N)Cc2cccs2)cc1[N+](=O)[O-]	-1.6	7.5	61.6*	-0.2	76.3*
COc1ccc(NC(=O)/C=C/c2cc(Br)ccc2OC)cc1	4.1	19.2	32.5	1.1	.
Cc1ccccc1NC1=C(Cl)C(=O)OC1OC(=O)c1ccco1 (configuration not stated)	0.4	-0.2	73.5*	0.8	86.8*
O=C(c1ccc(Cl)c([N+](=O)[O-])c1)N1CCN(S(=O)(=O)c2ccc(Cl)cc2)CC1	1.4	-3.0	50.7*	1.3	30.5*
SMILES	ADAM17 inh	ADAM10 inh	FAS-TE inh	SENP1 inh	FAS-TE inh conf
COc1ccc2c(c1)[C@H]1[C@H](CO2)[C@H](c2ccccc2)[C@]2(C)C(=O)Nc3ccc(Cl)cc3C(=O)N12	8.3	15.3	86.0*	-1.7	39.0
Cc1ccc(NC(=S)NCc2ccccc2)cc1[N+](=O)[O-]	6.6	11.0	64.2*	1.1	38.2
COc1ccccc1CNC(=O)COC(=O)c1cc([N+](=O)[O-])ccc1N1CCOCC1	-3.3	-1.0	79.2*	-0.5	89.9*
CCOC(=O)C1CCN(C(=O)c2cc3cc4ccc(C)cc4nc3o2)CC1	-41.5	-136.6	55.2*	1.9	62.5*
C[C@@]12C(=O)Nc3ccc(Br)cc3C(=O)N1[C@H]1c3cc(Cl)ccc3OC[C@@H]1[C@@H]2c1ccccc1	.	.	93.8*	-1.1	13.2
CN1C(=O)C[C@@](C#N)(C(=O)NCC(F)(F)F)[C@H]1c1ccccc1	0.8	-1.0	.	.	.
CC(C)C[C@H](NC(=O)c1ccc(Cl)cc1Cl)C(=O)N1CCC[C@H]1C(=O)NCc1ccccc1	-6.5	-14.3	.	.	.
CC1Cc2ccccc2N1C(=O)CSc1nc2cc3c(cc2cc1C#N)OCO3 (configuration not stated)	-5.3	-9.0	73.8*	13.7	32.2
CN(C)CCCNC(=O)/C(=C\C=C\c1ccccc1)NC(=O)c1ccc([N+](=O)[O-])cc1	-0.9	-5.0	86.4*	0.6	89.3*
CC(C)(C)c1ccc(OCCC(=O)OCC(=O)NC2CCCCC2)cc1	0.7	4.7	56.6*	-1.1	54.8*
Cc1cc[n+](-c2[nH]c(=O)sc2/C=N/NC([S-])=Nc2ccccc2)cc1C	-1.7	5.5	-21.7	26.9	.
COc1ccc(C2=NN(C(=O)CSc3nc(=O)n4cc(C)ccc4n3)C(c3ccc(C)cc3)C2)cc1 (configuration not stated)	-0.2	-4.4	69.4*	-2.9	40.2*
N#Cc1c(C(F)(F)F)cc(-c2cccs2)nc1SC(C(=O)O)c1ccccc1 (configuration not stated)	-10.6	-27.9	75.1*	40.8	81.6*
O=C(/C=C/c1ccc(Cl)cc1Cl)NCCSCc1ccccc1	5.1	12.5	31.1	1.0	.
CC(=NN1CCN(c2ccccn2)CC1)c1ccccc1O	-2.5	-7.5	.	.	.
Cn1ncc2c(Nc3cccc(Cl)c3)nc(Nc3cccc(Cl)c3)nc21	-11.2	-14.8	56.6*	0.2	28.2
Oc1ccccc1-c1cc(-c2ccco2)[nH]n1	-2.3	-5.1	0.2	-4.8	.
